From ChEMBL document CHEMBL1127493, “Glycylcyclines. 1. A new generation of potent antibacterial agents through modification of 9-aminotetracyclines” (1994)
Converted amounts (≈) assume the structure as drawn.

Key:
Type in all cases: functional
Enterococcus faecalis = test: In vitro minimum inhibitory concentration against Enterococcus faecalis ATCC 29212.
Procedure, shortened: (§1)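 Agar dilution on Mueller–Hinton II agar; inoculum (1-5) × 10^5 CFU/mL; antibiotic concentrations 32–0.004 µg/mL; plates incubated 18 h at 35 °C in forced-air incubator. MIC taken as lowest concentration inhibiting growth of the test organism (tetracycline-sensitive and tetracycline-resistant strains).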

Staphylococcus aureus [1] = test: In vitro minimum inhibitory concentration against Staphylococcus aureus UBMS 90-3 (sensitive).; procedure, shortened: as §1
Escherichia coli [2] = test: In vitro minimum inhibitory concentration against Escherichia coli J3272 (tet C efflux).; procedure, shortened: as §1
Staphylococcus aureus [3] = test: In vitro minimum inhibitory concentration against Staphylococcus aureus smith (sensitive).; procedure, shortened: as §1
Escherichia coli [4] = test: In vitro minimum inhibitory concentration against Escherichia coli UBMS 90-5 (sensitive).; procedure, shortened: as §1
Escherichia coli [5] = test: In vitro minimum inhibitory concentration against Escherichia coli PRP-1 (tet A efflux).; procedure, shortened: as §1
Staphylococcus aureus [6] = test: In vitro minimum inhibitory concentration against Staphylococcus aureus UBMS 88-7 (tet K efflux).; procedure, shortened: as §1
Staphylococcus aureus [7] = test: In vitro minimum inhibitory concentration against Staphylococcus aureus UBMS 90-1 (tet M ribosomal protection).; procedure, shortened: as §1
Escherichia coli [8] = test: In vitro minimum inhibitory concentration against Escherichia coli UBMS 90-4 (tet M ribosomal protection).; procedure, shortened: as §1
Escherichia coli [9] = test: In vitro minimum inhibitory concentration against Escherichia coli UBMS 88-1 (tet B efflux).; procedure, shortened: as §1
Escherichia coli [10] = test: In vitro minimum inhibitory concentration against Escherichia coli J3272 (tet D efflux).; procedure, shortened: as §1

CN(C)[C@@H]1C(=O)C(C(N)=O)=C(O)[C@@]2(O)C(=O)C3=C(O)c4c(ccc(N)c4O)CC3CC12.O=S(=O)(O)O (stereo partly specified)
MIC (Enterococcus faecalis): 0.5 µg/mL
MIC (Staphylococcus aureus [1]): < 0.015 µg/mL
MIC (Escherichia coli [2]): > 32 µg/mL
MIC (Staphylococcus aureus [3]): 0.03 µg/mL
MIC (Escherichia coli [4]): 1 µg/mL
MIC (Escherichia coli [5]): 32 µg/mL
MIC (Staphylococcus aureus [6]): 4 µg/mL
MIC (Staphylococcus aureus [7]): 8 µg/mL
MIC (Escherichia coli [8]): 16 µg/mL
MIC (Escherichia coli [9]): > 32 µg/mL

CN(C)[C@@H]1C(=O)C(C(N)=O)=C(O)[C@@]2(O)C(=O)C3=C(O)c4c(O)c(N)cc(I)c4CC3CC12.O=S(=O)(O)O (stereo partly specified)
MIC (Enterococcus faecalis): 0.12 µg/mL
MIC (Staphylococcus aureus [1]): 0.03 µg/mL
MIC (Escherichia coli [2]): > 32 µg/mL
MIC (Staphylococcus aureus [3]): < 0.015 µg/mL
MIC (Escherichia coli [4]): 4 µg/mL
MIC (Escherichia coli [5]): > 32 µg/mL
MIC (Staphylococcus aureus [6]): 0.5 µg/mL
MIC (Staphylococcus aureus [7]): 0.5 µg/mL
MIC (Escherichia coli [8]): > 32 µg/mL
MIC (Escherichia coli [9]): > 32 µg/mL

CC(=O)Nc1cc(N(C)C)c2c(c1O)C(O)=C1C(=O)[C@]3(O)C(O)=C(C(N)=O)C(=O)[C@@H](N(C)C)C3CC1C2 (stereo partly specified)
MIC (Enterococcus faecalis): 0.25 µg/mL (≈ 0.486 µM)
MIC (Staphylococcus aureus [1]): 0.25 µg/mL (≈ 0.486 µM)
MIC (Escherichia coli [2]): > 32 µg/mL
MIC (Staphylococcus aureus [3]): 0.25 µg/mL (≈ 0.486 µM)
MIC (Escherichia coli [4]): 8 µg/mL (≈ 15.5 µM)
MIC (Escherichia coli [5]): > 32 µg/mL
MIC (Staphylococcus aureus [6]): 8 µg/mL (≈ 15.5 µM)
MIC (Staphylococcus aureus [7]): 1 µg/mL (≈ 1.94 µM)
MIC (Escherichia coli [8]): 4 µg/mL (≈ 7.77 µM)
MIC (Escherichia coli [9]): > 32 µg/mL

CN(C)c1cc(NC(=O)CN)c(O)c2c1CC1CC3[C@H](N(C)C)C(=O)C(C(N)=O)=C(O)[C@@]3(O)C(=O)C1=C2O.O=C(O)C(F)(F)F (stereo partly specified)
MIC (Enterococcus faecalis): 0.25 µg/mL
MIC (Escherichia coli [10]): 2 µg/mL
MIC (Staphylococcus aureus [1]): 0.5 µg/mL
MIC (Escherichia coli [2]): 32 µg/mL
MIC (Staphylococcus aureus [3]): 1 µg/mL
MIC (Escherichia coli [4]): 2 µg/mL
MIC (Escherichia coli [5]): 32 µg/mL
MIC (Staphylococcus aureus [6]): > 32 µg/mL
MIC (Staphylococcus aureus [7]): 2 µg/mL
MIC (Escherichia coli [8]): 1 µg/mL
MIC (Escherichia coli [9]): 2 µg/mL

CCN(CC)c1cc(NC(=O)CN(C)C)c(O)c2c1CC1CC3[C@H](N(C)C)C(=O)C(C(N)=O)=C(O)[C@@]3(O)C(=O)C1=C2O.Cl (stereo partly specified)
MIC (Enterococcus faecalis): 0.25 µg/mL
MIC (Escherichia coli [10]): 0.5 µg/mL
MIC (Staphylococcus aureus [1]): 0.5 µg/mL
MIC (Escherichia coli [2]): 4 µg/mL
MIC (Staphylococcus aureus [3]): 0.5 µg/mL
MIC (Escherichia coli [4]): 1 µg/mL
MIC (Escherichia coli [5]): 4 µg/mL
MIC (Staphylococcus aureus [6]): 1 µg/mL
MIC (Staphylococcus aureus [7]): 0.5 µg/mL
MIC (Escherichia coli [8]): 1 µg/mL
MIC (Escherichia coli [9]): 1 µg/mL

CN(C)CC(=O)Nc1cc(N(C)C)c2c(c1O)C(=O)C1=C(O)[C@]3(O)C(O)=C(C(N)=O)C(=O)[C@@H](N(C)C)C3CC1C2.Cl (stereo partly specified)
MIC (Enterococcus faecalis): 0.06 µg/mL
MIC (Escherichia coli [10]): 0.12 µg/mL
MIC (Staphylococcus aureus [1]): 0.06 µg/mL
MIC (Escherichia coli [2]): 1 µg/mL
MIC (Staphylococcus aureus [3]): 0.12 µg/mL
MIC (Escherichia coli [4]): 0.25 µg/mL
MIC (Escherichia coli [5]): 2 µg/mL
MIC (Staphylococcus aureus [6]): 2 µg/mL
MIC (Staphylococcus aureus [7]): 0.25 µg/mL
MIC (Escherichia coli [8]): 0.25 µg/mL
MIC (Escherichia coli [9]): 0.25 µg/mL

CN(C)c1cc(N)c(O)c2c1CC1CC3[C@H](N(C)C)C(=O)C(C(N)=O)=C(O)[C@@]3(O)C(=O)C1=C2O.Cl (stereo partly specified)
MIC (Enterococcus faecalis): 0.25 µg/mL
MIC (Escherichia coli [10]): 8 µg/mL
MIC (Staphylococcus aureus [1]): 0.06 µg/mL
MIC (Escherichia coli [2]): 16 µg/mL
MIC (Staphylococcus aureus [3]): 0.06 µg/mL
MIC (Escherichia coli [4]): 0.5 µg/mL
MIC (Escherichia coli [5]): 4 µg/mL
MIC (Staphylococcus aureus [6]): 0.25 µg/mL
MIC (Staphylococcus aureus [7]): 0.5 µg/mL
MIC (Escherichia coli [8]): 8 µg/mL
MIC (Escherichia coli [9]): 32 µg/mL

CN(C)c1cc(NC=O)c(O)c2c1CC1CC3[C@H](N(C)C)C(=O)C(C(N)=O)=C(O)[C@@]3(O)C(=O)C1=C2O (stereo partly specified)
MIC (Enterococcus faecalis): 0.03 µg/mL (≈ 0.0599 µM)
MIC (Escherichia coli [10]): 8 µg/mL (≈ 16 µM)
MIC (Staphylococcus aureus [1]): 0.03 µg/mL (≈ 0.0599 µM)
MIC (Escherichia coli [2]): > 32 µg/mL
MIC (Staphylococcus aureus [3]): 0.03 µg/mL (≈ 0.0599 µM)
MIC (Escherichia coli [4]): 0.25 µg/mL (≈ 0.499 µM)
MIC (Escherichia coli [5]): 16 µg/mL (≈ 32 µM)
MIC (Staphylococcus aureus [6]): 4 µg/mL (≈ 7.99 µM)
MIC (Staphylococcus aureus [7]): 0.06 µg/mL (≈ 0.12 µM)
MIC (Escherichia coli [8]): 1 µg/mL (≈ 2 µM)
MIC (Escherichia coli [9]): > 32 µg/mL

CCN(CC)c1cc(NC(C)=O)c(O)c2c1CC1CC3[C@H](N(C)C)C(=O)C(C(N)=O)=C(O)[C@@]3(O)C(=O)C1=C2O (stereo partly specified)
MIC (Enterococcus faecalis): 0.25 µg/mL (≈ 0.461 µM)
MIC (Staphylococcus aureus [1]): 0.12 µg/mL (≈ 0.221 µM)
MIC (Escherichia coli [2]): > 32 µg/mL
MIC (Staphylococcus aureus [3]): 0.12 µg/mL (≈ 0.221 µM)
MIC (Escherichia coli [4]): 32 µg/mL (≈ 59 µM)
MIC (Escherichia coli [5]): > 32 µg/mL
MIC (Staphylococcus aureus [6]): 2 µg/mL (≈ 3.69 µM)
MIC (Staphylococcus aureus [7]): 2 µg/mL (≈ 3.69 µM)
MIC (Escherichia coli [8]): 32 µg/mL (≈ 59 µM)
MIC (Escherichia coli [9]): 32 µg/mL (≈ 59 µM)

CN(C)CC(=O)Nc1ccc2c(c1O)C(=O)C1=C(O)[C@]3(O)C(O)=C(C(N)=O)C(=O)[C@@H](N(C)C)C3CC1C2.Cl (stereo partly specified)
MIC (Enterococcus faecalis): 0.03 µg/mL
MIC (Escherichia coli [10]): 0.12 µg/mL
MIC (Staphylococcus aureus [1]): 0.06 µg/mL
MIC (Escherichia coli [2]): 0.5 µg/mL
MIC (Staphylococcus aureus [3]): 0.12 µg/mL
MIC (Escherichia coli [4]): 0.12 µg/mL
MIC (Escherichia coli [5]): 1 µg/mL
MIC (Staphylococcus aureus [6]): 1 µg/mL
MIC (Staphylococcus aureus [7]): 0.12 µg/mL
MIC (Escherichia coli [8]): 0.12 µg/mL
MIC (Escherichia coli [9]): 0.25 µg/mL
